Converted amounts (≈) assume the structure as drawn.

For data set [1], the system named is Mycobacterium tuberculosis. As to the kind of experiment: Antimicrobial activity against clinical isolates of Mycobacterium tuberculosis SAWC 3385 Cas1/Delhi under 7H9 medium assessed as growth inhibition after 14 days by alamar blue assay. Type of data set: functional. Particulars: 336 h.
Data set [2] relates to Mycobacterium tuberculosis. As to the kind of experiment: Antimicrobial activity against Mycobacterium tuberculosis H37RvMA under GAST/Fe medium assessed as growth inhibition after 14 days by alamar blue assay. It is filed as functional. Conditions: 336 h. A digest of the protocol:
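Broth microdilution in GAST/Fe medium against fully virulent Mtb H37RvMa or its derived strains (cytochrome bd oxidase deletion ΔcydKO; qcrB Ala317Thr point mutant). Plates were incubated 14 days, growth was read by Alamar Blue, and MIC90 was taken as the potency value.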

The subject of data set [3] is Mycobacterium tuberculosis. As to the kind of experiment: Antimicrobial activity against clinical isolates of Mycobacterium tuberculosis SAWC 3933 LCC under 7H9 medium assessed as growth inhibition after 14 days by alamar blue assay. Type of data set: functional. Conditions: 336 h. On the technique in general: Alamar Blue is a resazurin reagent that responds to reducing activity.

The nature of data set [4]: Kinetic solubility in FaSSIF at pH 6.5 after 2 hours at 25 degC by shake flask method. Type of data set: physicochemical. Conditions: read-out: Kinetic_solubility.
Data set [5] concerns Mycobacterium tuberculosis. As to the kind of experiment: Antimicrobial activity against clinical isolates of Mycobacterium tuberculosis SAWC 3906 Atyp-beijing under 7H9 medium assessed as growth inhibition after 14 days by alamar blue assay. It is filed as functional. Conditions: 336 h.
Data set [6] relates to Mycobacterium tuberculosis. Put plainly: Antimicrobial activity against clinical isolates of Mycobacterium tuberculosis SAWC 2371 Haarlem under 7H9 medium assessed as growth inhibition after 14 days by alamar blue assay. Type of data set: functional. Particulars: 336 h.
Data set [7] can be described thus: Half life in human plasma at 0.1 uM by LC-MS/MS method. It is filed as ADME, cell-free.
The subject of data set [8] is Mycobacterium tuberculosis. Put plainly: Antimicrobial activity against GFP expressing recombinant Mycobacterium tuberculosis H37RvMA under GAST/Fe medium assessed as growth inhibition after 14 days by broth microdilution method. Type of data set: functional. Particulars: 336 h. In general terms: Broth dilution looks for growth in wells or tubes with falling amounts of substance.

Data set [9] deals with Liver microsome. As to the kind of experiment: Intrinsic clearance in rat liver microsomes assessed per mg of protein at 0.1 uM by LC-MS/MS method in presence or absence of NADPH. It is filed as ADME. (In general: Liver microsomes are a subcellular fraction often used to study metabolism.)
For data set [10], the system named is Mycobacterium tuberculosis. Put plainly: Antimicrobial activity against GFP expressing recombinant Mycobacterium tuberculosis H37RvMA under 7H9 medium assessed as growth inhibition after 14 days by broth microdilution method. Particulars: 336 h. It is filed as functional.
A short description of data set [11]: Metabolic stability in human liver S9 fractions assessed as residual compound at 0.1 uM after 40 mins by LC-MS/MS method in presence or absence of NADPH. Particulars: read-out: Stability. Type of data set: ADME.
Data set [12] in a line: Octanol-phosphate buffer partition coefficient, log D of the compound at 100 uM at pH 7.4 after 3 hrs by shake flask method. It is filed as physicochemical.
For the next data set, the system named is Vero. As to the kind of experiment: Cytotoxicity against African green monkey Vero cells assessed as cell viability by MTT assay. It is filed as cell-based. Conditions: Chlorocebus sabaeus. A digest of the protocol:
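VERO kidney epithelial cells from African green monkey were exposed to compounds at concentrations up to 100 μM, and IC₅₀ was reported.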

The nature of data set [13]: Intrinsic clearance in mouse liver microsomes assessed per mg of protein at 0.1 uM by LC-MS/MS method in presence or absence of NADPH. It is filed as ADME.
The subject of data set [14] is Liver microsome. As to the kind of experiment: Intrinsic clearance in human liver microsomes assessed per mg of protein at 0.1 uM by LC-MS/MS method in presence or absence of NADPH. Type of data set: ADME.

The MIC90 is an inhibitory concentration at the 90% level, which refers to growth in some studies and to a panel of isolates in others. Take `COc1cccc(CN2C(=O)c3c(C)nc(-c4nc(C)no4)c(N)c3C2=O)c1`: the MIC90 was 0.075 µM (≈ 0.0285 µg/mL) in data set [1]; below 0.156 µM in data set [2]; 0.15 µM (≈ 0.0569 µg/mL) in data set [3]; 0.075 µM (≈ 0.0285 µg/mL) in [5]; 0.3 µM (≈ 0.114 µg/mL) in data set [6]. In data set [4], the solubility kinetic at 2 h is below 5 µM.

A word on the half-life: it is the time in which the quantity being followed falls by half. A word on the logD: it is the decadic logarithm of the distribution of all forms, ionised or not, between an organic phase and buffer at a given pH. One may read the IC50 as the midpoint of a concentration-inhibition curve. Consider `Cc1noc(-c2nc(C)c3c(c2N)C(=O)N(Cc2cccc(OC(F)(F)F)c2)C3=O)n1`, for which the half-life at 0.1 µM in [7] is above 6 h. Besides, the results for the MIC90 in data set [2], in [8] and in data set [10] were 0.0637 µM (≈ 0.0276 µg/mL), 0.052 µM and above 20 µM, respectively. Also, the CLint in the data set on Liver microsome [9] is 32.4 µL/min/mg; in [13], 65.7 µL/min/mg; in the data set on Liver microsome [14] it was 15.4 µL/min/mg. In addition, the solubility kinetic at 2 h in [4] turned out to be 6.3 µM (≈ 2.73 µg/mL). For the same compound, the remaining at 40 min, 0.1 µM in data set [11] was determined as 93%. The same compound came in with a logD at 3 h, 100 µM in [12] of 3.64. In the data set with Vero, the IC50 is above 100 µM.

(Values after ChEMBL document CHEMBL3734652, “Pyrrolo[3,4-c]pyridine-1,3(2H)-diones: A Novel Antimycobacterial Class Targeting Mycobacterial Respiration” (J Med Chem, 2015).)
